Key:
[1] = molecular target: T1, Sodium-dependent dopamine transporter (Homo sapiens, UniProt Q01959); test: Inhibition of [125I]RTI-55 binding to dopamine transporter
Procedure, shortened: (§1)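 Membranes from HEK 293 cells expressing human DAT or SERT, lysed in 2 mM HEPES/1 mM EDTA, pelleted at 30000g and resuspended in 0.32 M sucrose (about 15 µg protein per assay). Incubated 90 min at room temperature in the dark, then filtered. Duplicate competition curves; IC50 converted to Ki by Cheng-Prusoff.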

[2] = molecular target: T1, Sodium-dependent dopamine transporter; test: Inhibition of [3H]dopamine reuptake in HEK293 cells expressing human dopamine transporter; type: cell-based
Procedure, shortened: (§2)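 Confluent HEK 293 cells expressing human SERT or DAT were scraped into PBS and used as a suspension in Krebs HEPES at 25 °C. Drug (six concentrations, triplicate) was preincubated with cells 10 min. [3H]5-HT or [3H]DA (0.020 µM final) was added for 10 min, then uptake was stopped by filtration onto polyethyleneimine-soaked GF/C filters. IC50 from three independent experiments.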

[3] = molecular target: T2, Sodium-dependent noradrenaline transporter (Homo sapiens, UniProt P23975); test: Inhibition of [3H]NE reuptake by human norepinephrine transporter expressed in HEK293 cells; type: cell-based
T2 sequence (P23975 whole entry): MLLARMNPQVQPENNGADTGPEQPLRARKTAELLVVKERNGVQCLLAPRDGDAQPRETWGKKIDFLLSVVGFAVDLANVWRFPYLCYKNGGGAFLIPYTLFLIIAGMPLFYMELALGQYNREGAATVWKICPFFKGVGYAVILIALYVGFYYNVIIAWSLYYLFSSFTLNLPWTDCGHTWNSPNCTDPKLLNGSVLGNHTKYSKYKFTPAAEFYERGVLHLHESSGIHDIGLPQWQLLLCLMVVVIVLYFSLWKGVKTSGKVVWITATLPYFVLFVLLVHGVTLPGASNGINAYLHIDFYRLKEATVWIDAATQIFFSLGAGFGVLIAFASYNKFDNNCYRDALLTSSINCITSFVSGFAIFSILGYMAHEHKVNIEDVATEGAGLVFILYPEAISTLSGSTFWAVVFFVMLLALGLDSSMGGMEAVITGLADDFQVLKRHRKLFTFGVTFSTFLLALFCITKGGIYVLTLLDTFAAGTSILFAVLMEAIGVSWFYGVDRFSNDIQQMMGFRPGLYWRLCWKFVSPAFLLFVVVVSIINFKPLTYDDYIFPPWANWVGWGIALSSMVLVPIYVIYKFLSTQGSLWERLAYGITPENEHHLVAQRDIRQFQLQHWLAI

[4] = molecular target: T2, Sodium-dependent noradrenaline transporter; test: Binding affinity at the norepinephrine transporter was measured using [125I]RTI-55 as a radioligand
[5] = molecular target: T3, Sodium-dependent serotonin transporter (Homo sapiens, UniProt P31645); test: Inhibition of [3H]5-HT reuptake in HEK293 cells expressing human serotonin transporter; type: cell-based; procedure, shortened: as §2
T3 sequence (P31645 whole entry): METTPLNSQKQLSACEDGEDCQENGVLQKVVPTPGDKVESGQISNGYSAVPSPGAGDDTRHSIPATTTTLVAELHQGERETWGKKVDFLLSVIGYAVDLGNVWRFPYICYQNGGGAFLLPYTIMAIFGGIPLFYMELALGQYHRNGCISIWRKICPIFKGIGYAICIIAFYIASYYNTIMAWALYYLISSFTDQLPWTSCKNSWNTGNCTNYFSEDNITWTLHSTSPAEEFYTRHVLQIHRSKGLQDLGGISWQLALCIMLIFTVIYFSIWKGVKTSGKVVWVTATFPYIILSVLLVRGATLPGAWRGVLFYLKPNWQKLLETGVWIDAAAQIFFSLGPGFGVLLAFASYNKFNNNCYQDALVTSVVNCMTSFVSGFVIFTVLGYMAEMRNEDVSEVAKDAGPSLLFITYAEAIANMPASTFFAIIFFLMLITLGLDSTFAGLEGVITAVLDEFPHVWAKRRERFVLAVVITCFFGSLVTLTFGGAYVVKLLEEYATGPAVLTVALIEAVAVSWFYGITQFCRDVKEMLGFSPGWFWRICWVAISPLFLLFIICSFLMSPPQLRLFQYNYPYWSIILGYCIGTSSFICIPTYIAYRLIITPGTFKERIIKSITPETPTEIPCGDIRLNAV

[6] = Discrimination ratio of [3H]5-HT reuptake/SERT binding; type: functional
[7] = molecular target: Monoamine transporters; Norepinephrine & dopamine (Homo sapiens) (UniProt Q01959+P23975); test: Selectivity ratio of NET/DAT; type: protein assay
Monoamine transporters; Norepinephrine & dopamine (Homo sapiens), sequence (P23975 whole entry, looked up): as the sequence (P23975 whole entry) above
Monoamine transporters; Norepinephrine & dopamine (Homo sapiens), sequence (Q01959 whole entry, looked up): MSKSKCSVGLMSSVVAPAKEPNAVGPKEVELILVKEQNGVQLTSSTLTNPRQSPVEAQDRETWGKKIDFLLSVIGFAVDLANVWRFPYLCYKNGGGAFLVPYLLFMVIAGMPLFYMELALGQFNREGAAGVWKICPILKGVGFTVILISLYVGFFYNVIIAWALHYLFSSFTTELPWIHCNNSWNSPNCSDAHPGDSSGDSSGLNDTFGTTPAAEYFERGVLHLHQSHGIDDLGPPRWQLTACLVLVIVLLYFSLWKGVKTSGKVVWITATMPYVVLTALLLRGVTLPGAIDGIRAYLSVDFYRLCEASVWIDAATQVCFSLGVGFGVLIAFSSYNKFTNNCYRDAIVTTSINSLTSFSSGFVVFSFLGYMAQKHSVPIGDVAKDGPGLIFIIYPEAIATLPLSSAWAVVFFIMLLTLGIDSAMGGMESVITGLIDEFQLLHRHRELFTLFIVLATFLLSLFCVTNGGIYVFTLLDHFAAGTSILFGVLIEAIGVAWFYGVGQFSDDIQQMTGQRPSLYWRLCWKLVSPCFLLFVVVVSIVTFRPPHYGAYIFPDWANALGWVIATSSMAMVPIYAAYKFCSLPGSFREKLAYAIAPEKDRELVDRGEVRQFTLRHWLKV

[8] = molecular target: Monoamine transporters; serotonin & dopamine (Homo sapiens) (UniProt P31645+Q01959); test: Selectivity ratio of SERT/DAT; type: protein assay
Monoamine transporters; serotonin & dopamine (Homo sapiens), sequence (P31645 whole entry, looked up): as the sequence (P31645 whole entry) above
Monoamine transporters; serotonin & dopamine (Homo sapiens), sequence (Q01959 whole entry, looked up): as the sequence (Q01959 whole entry, looked up) above

[9] = Discrimination ratio of [3H]-DA reuptake/DAT binding; type: functional
[10] = molecular target: T3, Sodium-dependent serotonin transporter; test: Binding affinity for serotonin transporter using [125I]RTI-55; procedure, shortened: as §1

T1 sequence (Q01959 whole entry): as the sequence (Q01959 whole entry, looked up) above

Structure (SMILES)	Ki [1]	IC50 [2]	IC50 [3]	Ki [4]	IC50 [5]	Discrimination ratio [6]	Selectivity ratio [7]	Selectivity ratio [8]	Discrimination ratio [9]	Ki [10]
CN(CCOC(c1ccccc1)c1ccccc1)C1CCN(CCCc2ccccc2)CC1	0.03 µM	0.33 µM	0.2 µM	0.029 µM	1.91 µM	0.9	1	47.3	11.1	1.4 µM
c1ccc(CCCNCC2CCCN(CCOC(c3ccccc3)c3ccccc3)C2)cc1 (configuration not stated)	0.07 µM	0.105 µM	0.048 µM	0.041 µM	0.77 µM	2.5	0.6	4.5	1.5	0.32 µM
c1ccc(CCCN2CCCC(CNCCOC(c3ccccc3)c3ccccc3)C2)cc1 (configuration not stated)	0.018 µM	0.15 µM	0.097 µM	0.023 µM	0.82 µM	3.8	1.3	11.9	8.1	0.21 µM
Fc1ccc(CCNCC2CCCN(CCOC(c3ccccc3)c3ccccc3)C2)cc1 (configuration not stated)	0.087 µM	0.364 µM	0.19 µM	0.19 µM	1.83 µM	2.1	2.1	10.2	4.2	0.89 µM
c1ccc(CCCN2CCN(CCOC(c3ccccc3)c3ccccc3)CC2)cc1			0.165 µM	0.63 µM						
Fc1ccc(CCN2CCCC(CNCCOC(c3ccccc3)c3ccccc3)C2)cc1 (configuration not stated)	0.1 µM	0.5 µM	0.2 µM	0.15 µM	1.13 µM	3.3	1.5	3.3	4.8	0.35 µM
CN(CCc1ccc(F)cc1)CC1CCCN(CCOC(c2ccccc2)c2ccccc2)C1 (configuration not stated)	0.09 µM	1.26 µM	0.35 µM	0.11 µM	2.13 µM	4	1.3	5.9	14	0.53 µM
c1ccc(CN2CCC(NCCOC(c3ccccc3)c3ccccc3)CC2)cc1	0.083 µM	0.27 µM	0.087 µM	0.18 µM	1.86 µM	0.9	2.1	26	3.2	2.16 µM
Fc1ccc(CCNC2CCN(CCOC(c3ccccc3)c3ccccc3)CC2)cc1	0.11 µM	0.32 µM	0.17 µM	0.079 µM	0.47 µM	2.1	0.7	2	2.9	0.22 µM
CN(CCCc1ccccc1)C1CCN(CCOC(c2ccccc2)c2ccccc2)CC1	0.34 µM	0.21 µM	0.18 µM	0.042 µM	0.31 µM	3.6	0.1	0.3	0.6	0.087 µM
c1ccc(CCCNC2CCN(CCOC(c3ccccc3)c3ccccc3)CC2)cc1	0.16 µM	0.39 µM	0.23 µM	0.12 µM	0.39 µM	7.1	0.8	0.4	2.5	0.055 µM

Reference: ChEMBL document CHEMBL1133662, “Novel 3-aminomethyl- and 4-aminopiperidine analogues of 1-[2-(diphenylmethoxy)ethyl]-4-(3-phenylpropyl)piperazines: synthesis and evaluation as dopamine transporter ligands” (J Med Chem, 2000)
